According to ChEMBL document CHEMBL3091366, “New 5-Aryl-1H-imidazoles display in vitro antitumor activity against apoptosis-resistant cancer models, including melanomas, through mitochondrial targeting” (J Med Chem, 2013):
pIC50: −log10 of the molar value. Active and inactive are the calls of the source. The rule behind the calls is not given here.

Experiments:
[1] = tested on: SK-MEL-28; test: Effect on oxygen consumption in human SK-MEL-28 cells at 10 uM after 72 hrs by oxygraphic analysis; format: functional, cell-based
Summary of the method: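 SKMEL-28 cells pre-incubated 72 h with 10^-5 M compound or untreated; five million cells per chamber in phenol red-free DMEM (glucose 1 g/L, pyruvate 110 mg/L). ROUTINE respiration recorded by high-resolution respirometry (Clark electrode), 37 °C, continuous stirring from chamber closure; O2 consumption slopes taken as routine respiration.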

[2] = tested on: NCI-H322M; test: Cytotoxicity against human NCI-H322M cells assessed as residual growth at 10 uM; format: functional
[3] = tested on: SNB-19; test: Cytotoxicity against human SNB19 cells assessed as residual growth at 10 uM; format: functional
[4] = tested on: TK-10; test: Cytotoxicity against human TK10 cells assessed as residual growth at 10 uM; format: functional
[5] = tested on: SN12C; test: Cytotoxicity against human SN12C cells assessed as residual growth at 10 uM; format: functional
[6] = tested on: MDA-MB-468; test: Cytotoxicity against human MDA-MB-468 cells assessed as residual growth at 10 uM; format: functional
[7] = tested on: SR; test: Cytotoxicity against human SR cells assessed as residual growth at 10 uM; format: functional
[8] = tested on: PC-3; test: Cytotoxicity against human PC3 cells assessed as residual growth at 10 uM; format: functional
[9] = tested on: LOX IMVI; test: Cytotoxicity against human LOXIMVI cells assessed as residual growth at 10 uM; format: functional
[10] = tested on: SK-MEL-28; test: Effect on oxygen consumption in human SK-MEL-28 cells at 10 uM by oxygraphic analysis; format: functional, cell-based
Summary of the method: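 Compound added directly at 10 µM to the oxygraph chamber holding SKMEL-28 cells; ROUTINE respiration recorded by Clark-electrode high-resolution respirometry at 37 °C in phenol red-free DMEM with glucose 1 g/L and pyruvate 110 mg/L, with stirring.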

[11] = tested on: SK-MEL-28; test: Induction of apoptosis in apoptotic-resistant human SK-MEL-28 cells at 5 uM after 24 to 72 hrs by TUNEL staining-based flow cytometry; format: functional, cell-based
Summary of the method: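 SKMEL-28 cells treated with 5 µM for 24, 48 and 72 h; apoptosis by TUNEL plus propidium iodide staining (APO-Direct kit) read by flow cytometry. Kit negative/positive controls, plus PC-3 cells untreated or given 1 µM narciclasine 72 h as internal controls. Quadruplicate (kit controls singlet); mean ± SEM.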

[12] = tested on: K562; test: Cytotoxicity against human K562 cells assessed as residual growth at 10 uM; format: functional
[13] = tested on: OVCAR-8; test: Cytotoxicity against human OVCAR8 cells assessed as residual growth at 10 uM; format: functional
[14] = tested on: A549; test: Cytotoxicity against human A549 cells assessed as residual growth at 10 uM; format: functional
[15] = tested on: SK-MEL-28; test: Cell cycle arrest in apoptotic-resistant human SK-MEL-28 cells at 5 uM after 24 to 72 hrs by double propidium iodide staining-based flow cytometry; format: functional
Summary of the method: (§1)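 SK-MEL-28 cells exposed to 5 µM for 24, 48 and 72 h. Cell cycle was read by flow cytometry with propidium iodide plus TUNEL double staining (APO-Direct kit), in quadruplicate. Videomicroscopy photographed each field every 4 min over 72 h. Global growth is cells at a time point divided by cells at time 0; the treated/control ratio gives GGR. Cell death was judged from morphology. Run twice, in triplicate and in quadruplicate.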

[16] = Cytotoxicity against human NCI-ADR-RES cells assessed as residual growth at 10 uM; format: functional
[17] = Cytotoxicity against human OVCAR5 cells assessed as residual growth at 10 uM; format: functional, OVCAR-5
[18] = tested on: HCT-15; test: Cytotoxicity against human HCT15 cells assessed as residual growth at 10 uM; format: functional
[19] = tested on: SK-MEL-28; test: Induction of ROS production in human SK-MEL-28 cells at 5 uM by DCFH-DA staining-based flow cytometry; format: functional, cell-based; details: TDE = time-dependent effect
Summary of the method: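 SKMEL-28 cells exposed to 5 µM over a time course, washed twice, stained 1 h at 37 °C with 20 µM DCFH-DA in phenol red-free RPMI, washed twice, trypsinized; ROS-driven probe oxidation read as fluorescence by flow cytometry. Run once in quadruplicate; mean ± SEM.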

[20] = tested on: B16-F10; test: Cytotoxicity against apoptotic-sensitive mouse B16F10 cells assessed as growth inhibition after 72 hrs by MTT-based colorimetric assay; format: functional, cell-based; details: B16-F10, 72 h
Summary of the method: (§2)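 MTT colorimetric assay, 72 h exposure to the fumarate salt. Read-out is reduction of MTT to formazan by living cells. IC50 is the concentration that reduces the whole cell population by 50%. Six replicates per condition. Where compounds were not tested on every line, apoptosis-sensitive lines were PC3, MCF-7, LoVo and B16F10, and apoptosis-resistant lines were U373, T98G, A549 and SK-MEL-28.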

[21] = tested on: SK-MEL-28; test: Cytotoxicity against apoptotic-resistant human SK-MEL-28 cells assessed as cell death at 5 uM after 72 hrs by quantitative videomicroscopy; format: functional, cell-based; summary of the method: as §1
[22] = Cytotoxicity against human EKVX cells assessed as residual growth at 10 uM; format: functional
[23] = tested on: BT-549; test: Cytotoxicity against human BT549 cells assessed as residual growth at 10 uM; format: functional
[24] = Cytotoxicity against apoptotic-resistant human U373 cells assessed as growth inhibition after 72 hrs by MTT-based colorimetric assay; format: functional, cell-based, U-373MG ATCC; details: Homo sapiens, U373 MG, 72 h; summary of the method: as §2
[25] = Cytotoxicity against human OVCAR4 cells assessed as residual growth at 10 uM; format: functional, OVCAR-4
[26] = tested on: CCRF-CEM; test: Cytotoxicity against human CCRF-CEM cells assessed as residual growth at 10 uM; format: functional
[27] = tested on: Melanoma cell; test: Cytotoxicity against human Melanoma cells assessed as growth inhibition after 72 hrs by MTT-based colorimetric assay; format: functional
Summary of the method: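 Eleven human primary melanoma cultures treated for 72 h with the fumarate salt. Growth inhibition read by colorimetric MTT assay, with IC50 taken as 50% reduction of the cell population. Maximal concentration tested was 100 µM. Run once in sextuplicate.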

[28] = tested on: 786-0; test: Cytotoxicity against human 786-0 cells assessed as residual growth at 10 uM; format: functional
[29] = tested on: DU-145; test: Cytotoxicity against human DU145 cells assessed as residual growth at 10 uM; format: functional
[30] = tested on: SK-OV-3; test: Cytotoxicity against human SKOV3 cells assessed as residual growth at 10 uM; format: functional
[31] = tested on: SK-MEL-28; test: Cytotoxicity against apoptotic-resistant human SK-MEL-28 cells assessed as growth inhibition after 72 hrs by MTT-based colorimetric assay; format: functional, cell-based; details: Homo sapiens, SK-MEL-28, 72 h; summary of the method: as §2
[32] = tested on: NHDF; test: Cytotoxicity against human NHDF cells assessed as growth inhibition after 72 hrs by MTT-based colorimetric assay; format: cell-based; summary of the method: as §2
[33] = tested on: Malme-3M; test: Cytotoxicity against human MALME-3M cells assessed as residual growth at 10 uM; format: functional

## C=CCCCCOc1ccccc1-c1cnc(OCCCCC=C)n1C
[1]
  Activity: Active
[2]
  Activity: 71.99%
[3]
  Activity: 91.08%
[4]
  Activity: 74.98%
[5]
  Activity: 91.09%
[6]
  Activity: 25.48%
[7]
  Activity: 30.69%
[8]
  Activity: 73.54%
[9]
  Activity: 69.06%
[10]
  Activity: inactive
[11]
  Activity: inactive
[12]
  Activity: 30.53%
[13]
  Activity: 83.91%
[14]
  Activity: 50.25%
[15]
  Activity: inactive
[16]
  Activity: 30.38%
[17]
  Activity: 95.17%
[18]
  Activity: 52.21%
[19]
  Activity: tde
[20]
  pIC50: 5.15
[21]
  Activity: inactive
[22]
  Activity: 85.23%
[23]
  Activity: 96.77%
[24]
  pIC50: 5.15
[25]
  Activity: 97.91%
[26]
  Activity: 80.85%
[27]
  Activity: Active
[28]
  Activity: 106.84%
[29]
  Activity: 92.64%
[30]
  Activity: 74.99%
[31]
  pIC50: 5.30
[32]
  pIC50: 4.44
[33]
  Activity: 62.83%
